# How the values were obtained:
# Calf thymus DNA [1] = assay: Apparent binding constant calf thymus DNA-drug complex; format: nucleic-acid assay; details: Bos taurus
# Method in brief: (§1)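 Calf thymus DNA; spectral titration; binding isotherms in 0.01 M phosphate buffer, pH 7.0, 20 °C; Kapp (per base pair) and Bapp (drug binding sites per base pair) taken from Scatchard plot.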
# Calf thymus DNA [2] = assay: Apparent number of binding sites per base pairs in DNA; format: nucleic-acid assay; details: Bos taurus; method in brief: as §1
# CCRF-CEM = assay: In vitro antitumor activity against human lymphoblastic leukemia cells.; format: functional; details: read-out: ID50 (the source's name)
# Method in brief: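 Human lymphoblastic leukemia CCRF-CEM cells grown in suspension culture; growth inhibition in vitro; ID50 (ng/mL) reported as the 50% inhibitory dose.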
# P388 [3] = assay: Percent of increased life span of P388 cells implanted CDF1 male mice; format: functional, Mus musculus
# Method in brief: (§2)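 CDF1 male mice, groups of seven, given 10^6 P388 cells ip on day 0; drug ip in 5% DMSO–saline on days 1, 5 and 9; controls received vehicle; range of doses tested, optimal nontoxic dose listed; median survival time; %ILS = (treated − control)/control × 100; average of two or more experiments.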
# P388 [4] = assay: Concentration required for 50% inhibition of incorporation of labeled thymidine by p388 cells for synthesis of DNA (in vitro); format: functional; details: Mus musculus, read-out: ED50 (the source's name)
# P388 [5] = assay: Median survival time of the P388 cells implanted CDF1 male mice in vivo; format: functional, Mus musculus; method in brief: as §2
# P388 [6] = assay: Optimal dose for antitumor activity was measured in P388 cells of CDF1 male mice in vivo; format: functional, Mus musculus; method in brief: as §2
# P388 [7] = assay: Concentration required for 50% inhibition of incorporation of labeled uridine by P388 cells for the synthesis of RNA (in vitro); format: functional; details: Mus musculus, read-out: ED50 (the source's name)
SMILES,K app (Calf thymus DNA [1]) [M⁻¹],Bapp (Calf thymus DNA [2]),IC50 (CCRF-CEM) [mg/L],ILS (P388 [3]) [%],EC50 (P388 [4]) [µM],MST (P388 [5]) [days],Optimal dose (P388 [6]) [mg/kg],EC50 (P388 [7]) [µM]
CCCOc1cc(C(=O)N[C@@H]2C(=O)N[C@H](C(C)C)C(=O)N3CCC[C@@H]3C(=O)N(C)CC(=O)N(C)[C@@H](C(C)C)C(=O)O[C@@H]2C)c2nc3c(C(=O)N[C@H]4C(=O)N[C@@H](C(C)C)C(=O)N5CCC[C@H]5C(=O)N(C)CC(=O)N(C)[C@H](C(C)C)C(=O)O[C@H]4C)c(N)c(=O)c(C)c-3oc2c1C,2.1e+06,0.078,,,,,,
COc1cc(C(=O)N[C@@H]2C(=O)N[C@H](C(C)C)C(=O)N3CCC[C@@H]3C(=O)N(C)CC(=O)N(C)[C@@H](C(C)C)C(=O)O[C@@H]2C)c2nc3c(C(=O)N[C@H]4C(=O)N[C@@H](C(C)C)C(=O)N5CCC[C@H]5C(=O)N(C)CC(=O)N(C)[C@H](C(C)C)C(=O)O[C@H]4C)c(N)c(=O)c(C)c-3oc2c1C,7.7e+06,0.11,,,,,,
CCCCOc1cc(C(=O)N[C@@H]2C(=O)N[C@H](C(C)C)C(=O)N3CCC[C@@H]3C(=O)N(C)CC(=O)N(C)[C@@H](C(C)C)C(=O)O[C@@H]2C)c2nc3c(C(=O)N[C@H]4C(=O)N[C@@H](C(C)C)C(=O)N5CCC[C@H]5C(=O)N(C)CC(=O)N(C)[C@H](C(C)C)C(=O)O[C@H]4C)c(N)c(=O)c(C)c-3oc2c1C,1.1e+06,,,,,,,
Cc1c2oc3c(C)c(O)c(N)c(C(=O)N[C@H]4C(=O)N[C@@H](C(C)C)C(=O)N5CCC[C@H]5C(=O)N(C)CC(=O)N(C)[C@H](C(C)C)C(=O)O[C@H]4C)c3nc-2c(C(=O)N[C@@H]2C(=O)N[C@H](C(C)C)C(=O)N3CCC[C@@H]3C(=O)N(C)CC(=O)N(C)[C@@H](C(C)C)C(=O)O[C@@H]2C)c/c1=N/Cc1ccc[nH]1,9.2e+07,0.055,,,,,,
Cc1c2oc3c(C)c(O)c(N)c(C(=O)N[C@H]4C(=O)N[C@@H](C(C)C)C(=O)N5CCC[C@H]5C(=O)N(C)CC(=O)N(C)[C@H](C(C)C)C(=O)O[C@H]4C)c3nc-2c(C(=O)N[C@@H]2C(=O)N[C@H](C(C)C)C(=O)N3CCC[C@@H]3C(=O)N(C)CC(=O)N(C)[C@@H](C(C)C)C(=O)O[C@@H]2C)c/c1=N/Cc1ccccc1,5.8e+06,0.049,,,,,,
CCOc1cc(C(=O)N[C@@H]2C(=O)N[C@H](C(C)C)C(=O)N3CCC[C@@H]3C(=O)N(C)CC(=O)N(C)[C@@H](C(C)C)C(=O)O[C@@H]2C)c2nc3c(C(=O)N[C@H]4C(=O)N[C@@H](C(C)C)C(=O)N5CCC[C@H]5C(=O)N(C)CC(=O)N(C)[C@H](C(C)C)C(=O)O[C@H]4C)c(N)c(=O)c(C)c-3oc2c1C,6.9e+06,0.097,,,,,,
Cc1c2oc3c(C)c(O)c(N)c(C(=O)N[C@@H]4C(=O)N[C@H](C(C)C)C(=O)N5CCC[C@H]5C(=O)N(C)CC(=O)N(C)[C@@H](C(C)C)C(=O)O[C@@H]4C)c3nc-2c(C(=O)N[C@@H]2C(=O)N[C@H](C(C)C)C(=O)N3CCC[C@H]3C(=O)N(C)CC(=O)N(C)[C@@H](C(C)C)C(=O)O[C@@H]2C)cc1=O,,,0.95,129,5.08,24,1.2,3.22
COc1cc(C(=O)N[C@@H]2C(=O)N[C@H](C(C)C)C(=O)N3CCC[C@H]3C(=O)N(C)CC(=O)N(C)[C@@H](C(C)C)C(=O)O[C@@H]2C)c2nc3c(C(=O)N[C@@H]4C(=O)N[C@H](C(C)C)C(=O)N5CCC[C@H]5C(=O)N(C)CC(=O)N(C)[C@@H](C(C)C)C(=O)O[C@@H]4C)c(N)c(=O)c(C)c-3oc2c1C,,,0.16,81,0.628,19,0.6,0.069
CCCOc1cc(C(=O)N[C@@H]2C(=O)N[C@H](C(C)C)C(=O)N3CCC[C@H]3C(=O)N(C)CC(=O)N(C)[C@@H](C(C)C)C(=O)O[C@@H]2C)c2nc3c(C(=O)N[C@@H]4C(=O)N[C@H](C(C)C)C(=O)N5CCC[C@H]5C(=O)N(C)CC(=O)N(C)[C@@H](C(C)C)C(=O)O[C@@H]4C)c(N)c(=O)c(C)c-3oc2c1C,,,0.31,52,1.98,16,0.75,0.23

# From ChEMBL document CHEMBL1121923, “N2- and C-7 substituted actinomycin D analogues: synthesis, DNA-binding affinity, and biochemical and biological properties. Structure-activity relationship” (J Med Chem, 1981)
